Assay results as given in ChEMBL document CHEMBL1157311, “Aurilides B and C, cancer cell toxins from a Papua New Guinea collection of the marine cyanobacterium Lyngbya majuscula” (2006).

Key:
[1] = Cytotoxicity against mouse Neuro2a cells after 48 hrs by MTT assay; type: functional; conditions: N2a, read-out: LC50 (the source's name)
Summary of the method: (§1)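 Cells seeded at 6000/well and grown 24 h, then given test chemicals dissolved in DMSO and diluted in serum-free medium (DMSO under 0.5% final). Viability read by MTT reduction after 48 h exposure; LC50 reported. Method follows Alley et al.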

NCI-H460 = test: Cytotoxicity against human NCI-H460 cells after 48 hrs by MTT assay; type: functional; conditions: NCI-H460, 48 h, read-out: LC50 (the source's name); summary of the method: as §1

Question: What does the source list for `CC/C=C(\C)[C@H]1OC(=O)[C@H](C)N(C)C(=O)[C@H](C(C)C)NC(=O)CN(C)C(=O)[C@H]([C@H](C)CC)N(C)C(=O)[C@H](C(C)C)NC(=O)[C@@H](C(C)C)OC(=O)/C(C)=C/C[C@H](O)[C@@H]1C` [AURILIDE C]?
Answer: CC50 [1]: 0.05 µM; CC50 (NCI-H460): 0.13 µM
